Results from ChEMBL document CHEMBL4368894, “Fluorine substituted methoxyphenylalkyl amides as potent melatonin receptor agonists” (Medchemcomm, 2019).
pEC50: −log10 of the molar value. Activity calls are given as the source filed them. The rule behind the calls is not given here.

How the values were obtained:
[1] = target: T1, Melatonin receptor type 1C (Xenopus laevis) (UniProt P49219); experiment: Agonist activity at Melatonin receptor type 1C in Xenopus laevis melanophores assessed as induction of pigment aggregation response by microtiter plate reader based absorbance detection assay relative to melatonin
T1 sequence (whole entry): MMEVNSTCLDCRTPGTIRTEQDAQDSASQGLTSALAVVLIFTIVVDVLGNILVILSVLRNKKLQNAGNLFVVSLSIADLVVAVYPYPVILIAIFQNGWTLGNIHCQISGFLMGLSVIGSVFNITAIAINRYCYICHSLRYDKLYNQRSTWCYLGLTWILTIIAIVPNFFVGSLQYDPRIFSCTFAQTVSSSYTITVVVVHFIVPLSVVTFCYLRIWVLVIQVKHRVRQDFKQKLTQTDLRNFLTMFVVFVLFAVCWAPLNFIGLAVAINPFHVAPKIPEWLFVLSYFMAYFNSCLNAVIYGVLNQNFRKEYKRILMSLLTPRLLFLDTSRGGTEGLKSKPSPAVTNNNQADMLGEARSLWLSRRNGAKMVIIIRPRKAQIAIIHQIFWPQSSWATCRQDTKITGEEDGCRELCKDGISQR
Procedure, shortened: (§1)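 Cultured melanophores (about 6-8 x 10³ per well) switched to 0.7 x L-15 medium with 1 mg·mL⁻¹ bovine albumin 1 h before concentration-response runs, in which pigment stays dispersed. Aggregation read as absorbance at 630 nm before and after drug, expressed as fractional change 1-(A_f/A_i). Drugs diluted fresh from 10⁻² M methanol or DMSO stocks; final solvent at most 1% v/v.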

[2] = target: T1, Melatonin receptor type 1C (Xenopus laevis); experiment: Antagonist activity at Melatonin receptor type 1C in Xenopus laevis melanophores assessed as inhibition of melatonin-induced pigment aggregation response up to 10^-4M pre-incubated 60 mins before melatonin addition by microtiter plate reader based absorbance detection assay
[3] = target: T2, Melatonin receptor type 1C (Xenopus laevis, UniProt P49219); experiment: Agonist activity at Melatonin receptor type 1C in Xenopus laevis melanophores assessed as induction of pigment aggregation response by microtiter plate reader based absorbance detection assay; procedure, shortened: as §1
T2 sequence (P49219 whole entry): T1 sequence (whole entry)

[4] = target: T1, Melatonin receptor type 1C (Xenopus laevis); experiment: Antagonist activity at Melatonin receptor type 1C in Xenopus laevis melanophores assessed as inhibition of melatonin-induced pigment aggregation response pre-incubated 60 mins before melatonin addition by microtiter plate reader based absorbance detection assay; parameters: concentration or dose not given beside the values
Procedure, shortened: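 Melanophores pre-equilibrated 1 h in 0.7 x L-15 medium containing 1 mg·mL⁻¹ bovine albumin. Antagonist (10⁻⁵ M) added 60 min ahead of melatonin, and melatonin concentration-response curves run with and without it. Pigment aggregation read as 630 nm absorbance change, 1-(A_f/A_i). pK_B taken as log(concentration ratio – 1) – log[antagonist]. Solvent at most 1% v/v.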

| Compound | Efficacy [1] [%] | inhibition [2] | pEC50 [3] | inhibition [4] [%] |
| --- | --- | --- | --- | --- |
| COc1ccc(F)c(C(C)(C)CNC(C)=O)c1 | 100 | inactive | 6.74 |  |
| CCC(=O)NCC(C)(C)c1cc(OC)ccc1F | 100 | inactive | 6.57 |  |
| CCC(=O)NCCCc1ccc(F)c(OC)c1 | 89 | inactive | 8.96 |  |
| CCC(=O)NCc1ccc(F)c(OC)c1 | 86 | inactive | 5.54 |  |
| COc1ccc2[nH]cc(CCNC(C)=O)c2c1 [MELATONIN] |  |  | 9.91 |  |
| CCCC(=O)NCc1cc(OC)ccc1F | 43 |  | 5.87 | 44 |
| CCC(=O)NCCc1cc(OC)ccc1F | 100 | inactive | 6.10 |  |
| CC(=O)NCCc1c(Cc2ccccc2)[nH]c2ccccc12 |  |  |  | 100 |
| COc1cc(C(C)(C)CNC(C)=O)ccc1F | 100 | inactive | 8.74 |  |
| CCC(=O)NCC(C)(C)c1ccc(F)c(OC)c1 | 100 | inactive | 9.27 |  |
| CCCC(=O)NCc1ccc(F)c(OC)c1 | 75 | inactive | 5.60 |  |
| COc1ccc(F)c(CCCNC(C)=O)c1 | 100 | inactive | 7.69 |  |
| COc1ccc(F)c(CNC(C)=O)c1 | 100 | inactive | 5.71 |  |
| CCC(=O)NCC(C)(C)c1ccc(OC)c(F)c1 | 100 | inactive | 7.03 |  |
| CCCC(=O)NCCc1ccc(F)c(OC)c1 | 100 | inactive | 7.18 |  |
| CCCC(=O)NC(C)Cc1ccc(F)c(OC)c1 (stereo not drawn) | 89 | inactive | 6.98 |  |
| COc1ccc(F)c(CCNC(C)=O)c1 | 100 | inactive | 5.61 |  |
| CCCC(=O)NCC(C)(C)c1cc(OC)ccc1F | 100 | inactive | 7.01 |  |
| CCCC(=O)NCCCc1ccc(F)c(OC)c1 | 89 | inactive | 9.05 |  |
| CCC(=O)NCc1cc(OC)ccc1F | 69 |  | 5.62 | 23 |
| CCCC(=O)NCC(C)(C)c1ccc(F)c(OC)c1 | 100 | inactive | 10.64 |  |
| CCCC(=O)NCCc1cc(OC)ccc1F | 100 | inactive | 6.60 |  |
| COc1ccc(C(C)(C)CNC(C)=O)cc1F | 100 | inactive | 7.09 |  |
| CCCC(=O)NCc1ccc(OC)c(F)c1 | 57 |  | 6.18 | 37 |
| CCCC(=O)NCC(C)(C)c1ccc(OC)c(F)c1 | 100 | inactive | 7.10 |  |
| CCC(=O)NCCCc1cc(OC)ccc1F | 100 | inactive | 8.43 |  |
| CCCC(=O)NCCCc1cc(OC)ccc1F | 100 | inactive | 8.02 |  |

The remaining lines, values ahead:

| Efficacy [1] [%] | inhibition [2] | pEC50 [3] | inhibition [4] [%] | Compound |
| --- | --- | --- | --- | --- |
| 83 | inactive | 5.68 |  | COc1cc(CNC(C)=O)ccc1F |
| 77 | inactive | 5.82 |  | COc1ccc(CNC(C)=O)cc1F |
| 52 |  | 5.92 | 48 | CCCC(=O)NCCc1ccc(OC)c(F)c1 |
| 79 | inactive | 5.74 |  | COc1ccc(CCCNC(C)=O)cc1F |
| 80 | inactive | 5.87 |  | CCC(=O)NCCc1ccc(OC)c(F)c1 |
| 73 |  | 6.38 | 19 | CCCC(=O)NCCCc1ccc(OC)c(F)c1 |
| 100 | inactive | 7.07 |  | CCC(=O)NCCc1ccc(F)c(OC)c1 |
| 78 |  | 6.06 | 8 | CCC(=O)NCCCc1ccc(OC)c(F)c1 |
| 51 |  | 5.98 | 24 | CCC(=O)NCc1ccc(OC)c(F)c1 |
| 80 | inactive | 5.62 |  | COc1ccc(CCNC(C)=O)cc1F |
| 92 | inactive | 8.41 |  | COc1cc(CCCNC(C)=O)ccc1F |
| 100 | inactive | 6.56 |  | COc1cc(CCNC(C)=O)ccc1F |
